Source: ChEMBL document CHEMBL4346684, “Synthesis and structure-bactericidal activity relationships of non-ketolides: 9-Oxime clarithromycin 11,12-cyclic carbonate featured with three-to eight-atom-length spacers at 3-OH” (Eur J Med Chem, 2019)
≈ marks a conversion by molar mass, not a printed value.

Legend:
Assay type in all cases: functional
[1] = tested on: Staphylococcus aureus; assay: Antimicrobial activity against inducibly erythromycin resistant Staphylococcus aureus PU64 expressing i-ermA incubated in CAMHB medium for 20 hrs by two-fold microbroth dilution method; conditions: PU64, 20 h
Procedure, shortened: (§1)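 Purified fresh Staphylococcus isolate at about 5×10^5 CFU/ml final in CAMHB, 35 °C for 20 h. […] Each run included ATCC strains and reference antibiotics as QC, plus an antibiotic-free growth control.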

[2] = tested on: Streptococcus pneumoniae; assay: Antimicrobial activity against erythromycin-susceptible Streptococcus pneumoniae ATCC 49619 incubated in CAMHB medium for 20 to 24 hrs by two-fold microbroth dilution method
[3] = tested on: Staphylococcus aureus; assay: Antimicrobial activity against erythromycin-susceptible Staphylococcus aureus ATCC 29213 incubated in CAMHB medium for 20 hrs by two-fold microbroth dilution method; conditions: ATCC 29213, 20 h
Procedure, shortened: (§2)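 Clinical isolates and ATCC strains, purified by plate activation and used fresh; inoculum about 5×10^5 CFU/ml final. Grown in CAMHB at 35 °C for 20 h.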

[4] = tested on: Streptococcus pyogenes; assay: Antimicrobial activity against constitutively erythromycin resistant Streptococcus pyogenes A2 expressing c-erm incubated in CAMHB medium for 20 to 24 hrs by two-fold microbroth dilution method
Procedure, shortened: (§3)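 Purified fresh Streptococcus isolate at about 5×10^5 CFU/ml final in CAMHB with 5% horse serum, 35 °C for 20–24 h. […] Each run included ATCC strains and reference antibiotics as QC, plus an antibiotic-free growth control.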

[5] = tested on: Staphylococcus epidermidis; assay: Antimicrobial activity against Staphylococcus epidermidis E1 incubated in CAMHB medium for 20 hrs by two-fold microbroth dilution method; conditions: E1, 20 h; procedure, shortened: as §2
[6] = tested on: Streptococcus pneumoniae; assay: Antimicrobial activity against mef-encoded erythromycin resistant Streptococcus pneumoniae PU09 incubated in CAMHB medium for 20 to 24 hrs by two-fold microbroth dilution method
[7] = tested on: Streptococcus pneumoniae; assay: Antimicrobial activity against constitutively erythromycin resistant Streptococcus pneumoniae PU27 expressing c-erm incubated in CAMHB medium for 20 to 24 hrs by two-fold microbroth dilution method; procedure, shortened: as §3
[8] = tested on: Staphylococcus aureus; assay: Antimicrobial activity against constitutively erythromycin resistant Staphylococcus aureus PU20 expressing c-ermC incubated in CAMHB medium for 20 hrs by two-fold microbroth dilution method; conditions: PU20, 20 h; procedure, shortened: as §1
[9] = tested on: Staphylococcus aureus; assay: Antimicrobial activity against inducibly erythromycin-resistant Staphylococcus aureus PU32 expressing i-ermA incubated in CAMHB medium for 20 hrs by two-fold microbroth dilution method; conditions: PU32, 20 h; procedure, shortened: as §1
[10] = tested on: Streptococcus pyogenes; assay: Antimicrobial activity against erythromycin-susceptible Streptococcus pyogenes A3 incubated in CAMHB medium for 20 to 24 hrs by two-fold microbroth dilution method
[11] = tested on: Haemophilus influenzae; assay: Antimicrobial activity against azithromycin-susceptible Haemophilus influenzae ATCC 49247 incubated in HTM broth medium for 20 to 24 hrs by two-fold microbroth dilution method
[12] = tested on: Streptococcus pneumoniae; assay: Ratio of MBC to MIC for mef-encoded erythromycin resistant Streptococcus pneumoniae PU09
[13] = tested on: Haemophilus influenzae; assay: Bactericidal activity against azithromycin-susceptible Haemophilus influenzae ATCC 49247 assessed as reduction in colony formation incubated in HTM broth medium for 20 to 24 hrs followed by 24 hrs subculturing in the medium without test compound
[14] = tested on: Streptococcus pyogenes; assay: Ratio of MBC to MIC for inducibly erythromycin resistant Streptococcus pyogenes 01-968 expressing i-ermA
[15] = tested on: Streptococcus pneumoniae; assay: Bactericidal activity against mef-encoded erythromycin resistant Streptococcus pneumoniae PU09 assessed as reduction in colony formation incubated in CAMHB medium for 20 to 24 hrs followed by 24 hrs subculturing in the medium without test compound
[16] = tested on: Streptococcus pyogenes; assay: Antimicrobial activity against inducibly erythromycin resistant Streptococcus pyogenes 01-968 expressing i-ermA incubated in CAMHB medium for 20 to 24 hrs by two-fold microbroth dilution method
[17] = tested on: Streptococcus pneumoniae; assay: Bactericidal activity against erythromycin-susceptible Streptococcus pneumoniae ATCC 49619 assessed as reduction in colony formation incubated in CAMHB medium for 20 to 24 hrs followed by 24 hrs subculturing in the medium without test compound
[18] = tested on: Staphylococcus aureus; assay: Antimicrobial activity against constitutively erythromycin resistant and methicillin resistant Staphylococcus aureus PU20 expressing c-ermC incubated in CAMHB medium for 20 hrs by two-fold microbroth dilution method; conditions: PU20, 20 h
Procedure, shortened: (§4)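 Purified fresh Staphylococcus isolate at about 5×10^5 CFU/ml final in CAMHB, 35 °C for 20 h. Each run included ATCC strains and reference antibiotics as QC, plus an antibiotic-free growth control.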

[19] = tested on: Streptococcus pyogenes; assay: Bactericidal activity against inducibly erythromycin resistant Streptococcus pyogenes 01-968 expressing i-ermA assessed as reduction in colony formation incubated in CAMHB medium for 20 to 24 hrs followed by 24 hrs subculturing in the medium without test compound
[20] = tested on: Staphylococcus aureus; assay: Bactericidal activity against inducibly erythromycin-resistant and methicillin resistant Staphylococcus aureus PU32 expressing i-ermA assessed as reduction in colony formation incubated in CAMHB medium for 20 hrs followed by 24 hrs subculturing in the medium without test compound
[21] = tested on: Haemophilus influenzae; assay: Ratio of MBC to MIC for azithromycin-susceptible Haemophilus influenzae ATCC 49247
[22] = tested on: Staphylococcus aureus; assay: Antimicrobial activity against inducibly erythromycin-resistant and methicillin resistant Staphylococcus aureus PU32 expressing i-ermA incubated in CAMHB medium for 20 hrs by two-fold microbroth dilution method; conditions: PU32, 20 h; procedure, shortened: as §4
[23] = tested on: Streptococcus pneumoniae; assay: Ratio of MBC to MIC for erythromycin-susceptible Streptococcus pneumoniae ATCC 49619

SMILES	MIC [1] [µg/mL]	MIC [2] [µg/mL]	MIC [3] [µg/mL]	MIC [4] [µg/mL]	MIC [5] [µg/mL]	MIC [6] [µg/mL]	MIC [7] [µg/mL]	MIC [8] [µg/mL]	MIC [9] [µg/mL]	MIC [10] [µg/mL]	also measured
C=CCO/N=C1\[C@H](C)C[C@@](C)(OC)[C@H](O[C@@H]2O[C@H](C)C[C@H](N(C)C)[C@H]2O)[C@@H](C)[C@H](OCC#Cc2ccc(N)nc2)[C@@H](C)C(=O)O[C@H](CC)[C@@]2(C)OC(=O)O[C@@H]2[C@H]1C	256 (≈ 320 µM)	2 (≈ 2.5 µM)	32 (≈ 40 µM)	64 (≈ 79.9 µM)	256 (≈ 320 µM)	4 (≈ 4.99 µM)	64 (≈ 79.9 µM)	256 (≈ 320 µM)	256 (≈ 320 µM)	4 (≈ 4.99 µM)	–
C=CCO/N=C1\[C@H](C)C[C@@](C)(OC)[C@H](O[C@@H]2O[C@H](C)C[C@H](N(C)C)[C@H]2O)[C@@H](C)[C@H](OCC#Cc2cccnc2N)[C@@H](C)C(=O)O[C@H](CC)[C@@]2(C)OC(=O)O[C@@H]2[C@H]1C	64 (≈ 79.9 µM)	4 (≈ 4.99 µM)	64 (≈ 79.9 µM)	64 (≈ 79.9 µM)	256 (≈ 320 µM)	8 (≈ 9.99 µM)	32 (≈ 40 µM)	256 (≈ 320 µM)	256 (≈ 320 µM)	4 (≈ 4.99 µM)	–
C=CCO/N=C1\[C@H](C)C[C@@](C)(OC)[C@H](O[C@@H]2O[C@H](C)C[C@H](N(C)C)[C@H]2O)[C@@H](C)[C@H](O)[C@@H](C)C(=O)O[C@H](CC)[C@@]2(C)OC(=O)O[C@@H]2[C@H]1C	> 256	8 (≈ 11.9 µM)	128 (≈ 191 µM)	128 (≈ 191 µM)	> 256	16 (≈ 23.9 µM)	128 (≈ 191 µM)	> 256	> 256	16 (≈ 23.9 µM)	–
C=CCO/N=C1\[C@H](C)C[C@@](C)(OC)[C@H](O[C@@H]2O[C@H](C)C[C@H](N(C)C)[C@H]2O)[C@@H](C)[C@H](OCC#Cc2cccc(N)n2)[C@@H](C)C(=O)O[C@H](CC)[C@@]2(C)OC(=O)O[C@@H]2[C@H]1C	128 (≈ 160 µM)	4 (≈ 4.99 µM)	64 (≈ 79.9 µM)	64 (≈ 79.9 µM)	256 (≈ 320 µM)	4 (≈ 4.99 µM)	64 (≈ 79.9 µM)	256 (≈ 320 µM)	256 (≈ 320 µM)	4 (≈ 4.99 µM)	–
CC[C@H]1OC(=O)[C@H](C)[C@@H](OC(=O)CCNCCNc2cc3c(=O)c(C(=O)O)cn(C4CC4)c3cc2Cl)[C@H](C)[C@@H](O[C@@H]2O[C@H](C)C[C@H](N(C)C)[C@H]2O)[C@](C)(OC)C[C@@H](C)/C(=N\OC)[C@H](C)[C@H]2OC(=O)O[C@@]21C	–	2 (≈ 1.96 µM)	–	–	–	8 (≈ 7.84 µM)	–	–	–	–	MIC [11]: 128 µg/mL (≈ 125 µM); Ratio [12]: 1; MBC [13]: 128 µg/mL (≈ 125 µM); Ratio [14]: 2; MBC [15]: 8 µg/mL (≈ 7.84 µM); MIC [16]: 16 µg/mL (≈ 15.7 µM); MBC [17]: 4 µg/mL (≈ 3.92 µM); MIC [18]: > 256 µg/mL; MBC [19]: 32 µg/mL (≈ 31.4 µM); MBC [20]: > 256 µg/mL; Ratio [21]: 1; MIC [22]: 256 µg/mL (≈ 251 µM); Ratio [23]: 2
C=CCO/N=C1\[C@H](C)C[C@@](C)(OC)[C@H](O[C@@H]2O[C@H](C)C[C@H](N(C)C)[C@H]2O)[C@@H](C)[C@H](OCC#Cc2cncc(N)c2)[C@@H](C)C(=O)O[C@H](CC)[C@@]2(C)OC(=O)O[C@@H]2[C@H]1C	128 (≈ 160 µM)	4 (≈ 4.99 µM)	64 (≈ 79.9 µM)	128 (≈ 160 µM)	256 (≈ 320 µM)	8 (≈ 9.99 µM)	128 (≈ 160 µM)	256 (≈ 320 µM)	256 (≈ 320 µM)	4 (≈ 4.99 µM)	–
